We go through 3 molecules from ChEMBL document CHEMBL1138348, “A p-[18F]fluoroethoxyphenyl bicyclic nucleoside analogue as a potential positron emission tomography imaging agent for varicella-zoster virus thymidine kinase gene expression” (J Med Chem, 2007).

Assay [1] concerns the target T1, Thymidine kinase, cytosolic (Homo sapiens, UniProt P04183).
T1 sequence (P04183 whole entry): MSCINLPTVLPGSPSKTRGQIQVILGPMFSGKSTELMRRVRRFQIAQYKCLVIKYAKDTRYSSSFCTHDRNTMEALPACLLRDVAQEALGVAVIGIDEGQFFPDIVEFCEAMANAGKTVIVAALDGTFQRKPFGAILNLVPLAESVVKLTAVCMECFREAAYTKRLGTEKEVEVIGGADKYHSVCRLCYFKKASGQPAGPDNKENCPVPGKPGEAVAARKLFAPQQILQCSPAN
Nature of the assay: Inhibition of human cytosolic thymidine kinase 1. An outline of the steps:
(§1)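 Purified recombinant VZV TK (7.75 ng), HSV-1 TK (226 ng) or human cytosolic TK-1 (455 ng) in 50 mM Tris-HCl pH 8.0, 2.5 mM MgCl2, 10 mM DTT, 2.5 mM ATP, 1 mg/mL BSA, 10 mM NaF, with 1 µM final [CH3-3H]dThd substrate. Incubated 30 min at 37 °C with varied compound concentrations; the reaction was linear over this time. Product bound on DE-81 filters, washed, and counted by liquid scintillation. Result reported as IC50.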

Assay [2] in a line: Inhibition of HSV1 thymidine kinase. More on the design: species or system Human alphaherpesvirus 1. Put shortly: as §1
The nature of assay [3]: Inhibition of Varicella zoster virus thymidine kinase. Details: species or system Human alphaherpesvirus 3. Put shortly: as §1

pIC50: −log10 of the molar value. Bounds are passed on as bounds.

As usually defined, the pIC50 is −log10 of the IC50, conventionally taken in molar units. A low value points to a high IC50. In the case of `O=c1nc2oc(-c3ccc(O)cc3)cc2cn1[C@H]1C[C@H](O)[C@@H](CO)O1`, the values for the negative-log IC50 (pIC50) in assay [1], in assay [2] and in assay [3] were less than 3.30, less than 3.30 and 6.40, respectively.

As for `COc1ccc(-c2cc3cn([C@H]4C[C@H](O)[C@@H](CO)O4)c(=O)nc3o2)cc1`, the pIC50 is less than 3.30 in assay [1], less than 3.30 in assay [2] and 5.82 in assay [3].

On to `O=c1nc2oc(-c3ccc(OCCF)cc3)cc2cn1[C@H]1C[C@H](O)[C@@H](CO)O1`, for which the pIC50 was less than 3.30 in assay [1], less than 3.30 in assay [2] and 5.38 in assay [3].
